Assay [1] has as its target T1, Sphingosine kinase 2 (Mus musculus) (UniProt Q9JIA7).
T1 sequence (whole entry): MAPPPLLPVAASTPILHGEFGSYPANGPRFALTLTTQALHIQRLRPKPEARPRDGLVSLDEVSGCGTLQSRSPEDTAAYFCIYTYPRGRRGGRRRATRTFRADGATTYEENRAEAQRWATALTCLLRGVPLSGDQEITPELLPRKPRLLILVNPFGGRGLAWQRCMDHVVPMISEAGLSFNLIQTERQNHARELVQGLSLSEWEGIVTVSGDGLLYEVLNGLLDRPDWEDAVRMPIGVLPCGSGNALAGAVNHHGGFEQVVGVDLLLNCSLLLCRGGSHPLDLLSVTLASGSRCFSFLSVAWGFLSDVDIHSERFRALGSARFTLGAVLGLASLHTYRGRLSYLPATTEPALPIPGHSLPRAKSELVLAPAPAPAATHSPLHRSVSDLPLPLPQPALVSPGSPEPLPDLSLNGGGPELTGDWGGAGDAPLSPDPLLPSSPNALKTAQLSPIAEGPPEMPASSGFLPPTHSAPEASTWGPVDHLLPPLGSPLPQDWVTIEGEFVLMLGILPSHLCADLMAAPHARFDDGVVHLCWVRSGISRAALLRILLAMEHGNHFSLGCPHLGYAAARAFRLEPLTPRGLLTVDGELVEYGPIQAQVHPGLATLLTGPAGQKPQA
Kind of assay: Inhibition of mouse recombinant SphK2 assessed as remaining enzyme activity at 10 uM using gamma[32P]ATP incubated for 20 mins by liquid scintillation counting method. The essentials:
(§1)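 Cell lysate containing recombinant mouse SphK2 incubated with sphingosine and γ-[³²P]ATP, with or without inhibitor, 20 min. Reactions extracted, ³²P-S1P separated by TLC and counted by liquid scintillation. Activity reported as ³²P-S1P formed; screened at 10 μM, with some compounds also assayed at 1 μM. Each value is the mean of two experiments.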

Assay [2] deals with T1, Sphingosine kinase 2 (Mus musculus). Briefly: Inhibition of mouse recombinant SphK2 assessed as remaining enzyme activity at 1 uM using gamma[32P]ATP incubated for 20 mins by liquid scintillation counting method. The procedure, abridged:
as §1

For the compound `CCCCCCCCCCCCc1ccc(-c2noc([C@@H]3CCCN3C(=N)N)n2)cc1`, the Activity in assay [1] stood at 15%; in assay [2] it was 56%.

With `CCCCCCCCCCc1ccc(-c2noc([C@@H]3CCCN3C(=N)N)n2)cc1`, the Activity came out at 9% in assay [1] and 46% in assay [2].

For `CN1CCN(c2ccc(-c3noc([C@@H]4CCN4C(=N)N)n3)cc2)CC1`, the Activity in assay [1] came to 90%.

For the compound `CCCCCCCCc1noc([C@@H]2CCCN2C(=N)N)n1`, the Activity in assay [1] came out at 88%.

With `N=C(N)N1CCC[C@H]1c1nc(-c2ccc(N3CCN(C(=O)C45CC6CC(CC(C6)C4)C5)CC3)cc2)no1`, in assay [1], the Activity amounted to 87%.

Consider `N=C(N)N1CC[C@H]1c1nc(-c2ccc(-c3ccccc3)cc2)no1`, for which the Activity in assay [1] was 91%.

Turning to `N=C(N)N1CC[C@H]1c1nc(-c2ccc(N3CCOCC3)cc2)no1`, the Activity in assay [1] stood at 94%.

Take `CCCCCCc1ccc(-c2noc([C@@H]3CCCN3C(=N)N)n2)cc1`: the Activity in assay [1] was 35%; in assay [2], 76%.

In the case of `CC(C)CC(=O)N1CCN(c2ccc(-c3noc([C@@H]4CCCN4C(=N)N)n3)cc2)CC1`, the Activity in assay [1] stood at 90%.

Consider `CCCCCCCCc1ccc(-c2noc([C@@H]3CCCN3C(=N)N)n2)cc1`, for which the Activity in assay [1] is 9%; in assay [2] it was 44%.

Regarding `CCCCCCCCCCCCc1noc([C@@H]2CCCN2C(=N)N)n1`, the Activity in assay [1] came out at 57%.

For the compound `CCOCc1cc(C)cc(Cc2ccc(-c3noc([C@@H]4CCCN4C(=N)N)n3)cc2)c1`, the Activity came to 46% in assay [1] and 99% in assay [2].

For `N=C(N)N1CCC[C@H]1c1nc(-c2ccc(N3CCN(Cc4ccccc4)CC3)cc2)no1`, the Activity in assay [1] came out at 89%.

In the case of `N=C(N)N1CCC[C@H]1c1nc(-c2ccc(CCc3ccccc3)cc2)no1`, in assay [1], the Activity worked out at 70%.

Regarding `CCCCCCc1ccc(-c2noc([C@@H]3CCN3C(=N)N)n2)cc1`, the Activity in assay [1] stood at 45%; in assay [2], 86%.

Turning to `N=C(N)N1CCC[C@H]1c1nc(-c2ccc(I)cc2)no1`, in assay [1], the Activity was 63%.

Turning to `N=C(N)N1CCC[C@H]1c1nc(-c2ccc(N3CCN(C(=O)Cc4ccccc4)CC3)cc2)no1`, the Activity in assay [1] worked out at 86%.

On to `N=C(N)N1CCC[C@H]1c1nc(-c2ccc(CS(=O)(=O)c3ccccc3)cc2)no1`, for which the Activity in assay [1] worked out at 88%.

Turning to `CCCCCCCCCCc1ccc(-c2noc([C@@H]3CCN3C(=N)N)n2)cc1`, the Activity in assay [1] came to 12%.

As for `CCCCCCCCCCCCCCCCc1noc([C@@H]2CCCN2C(=N)N)n1`, the Activity in assay [1] was found to be 52%.

For the compound `CCCCCCCCCCCCCCc1ccc(-c2noc([C@@H]3CCCN3C(=N)N)n2)cc1`, the Activity in assay [1] is 16%; in assay [2] it was 52%.
